Values after ≈ are worked out from the molar mass of the structure shown. Active and inactive are the calls of the source. No cut-off for these calls is given here.
Key:
[1] = test system: HT-29; assay: Antiproliferative activity against human HT-29 cells after 72 hrs by MTT assay; assay type: functional, cell-based; conditions: HT-29, 72 h
Outline: (§1)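 Cells grown in RPMI 1640 with 10% FBS in 96-well plates overnight, then exposed to test agents in triplicate for 72 h. MTT (5 mg/mL stock) added for the last 4 h, formazan dissolved in DMSO, absorbance read at 570 nm. Inhibition = (1 − OD treated/OD control) × 100%.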

[2] = test system: SW-620; assay: Antiproliferative activity against human SW620 cells after 72 hrs by MTT assay; assay type: functional, cell-based; conditions: SW-620, 72 h; outline: as §1
[3] = Half life in Sprague-Dawley rat at 20 mg/kg, iv after 4 hrs by LC-MS/MS analysis; assay type: ADME, organism-based; conditions: in vivo
[4] = test system: HCT-116; assay: Antitumor activity against human HCT116 cells xenografted in BALB/c nude mouse assessed as tumor growth inhibition at 5 mg/kg, ip administered daily for 21 consecutive days relative to control; assay type: functional; conditions: HCT-116, ip, read-out: TGI
Outline: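 Male BALB/c nude mice, 3–5 weeks old, inoculated subcutaneously with 1 × 10^7 HCT-116 cells. At about 75 mm³ tumor volume, randomized (n = 8/group) and dosed intraperitoneally daily. Volume by caliper as d² × D/2. At the end, tumors excised and weighed; inhibition = (Wcontrol − Wtreated)/Wcontrol × 100%.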

[5] = test system: Mus musculus; assay: Acute toxicity in ICR mouse assessed as mortality at 50 mg/kg, ip administered for 14 days; assay type: organism-based; conditions: in vivo, 336 h
[6] = test system: HCT-116; assay: Cytotoxicity against human HCT116 cells at 2 to 50 nM after 24 to 48 hrs in presence of TGF-beta1 by MTT assay; assay type: cell-based; conditions: hct-116, 0.05 µM
Outline: (§2)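 HCT-116 cells exposed to TGF-β1 (10 ng/mL) alone or combined with test agent at 2, 10 or 50 nM for 24, 48 or 72 h. Viability read by MTT (formazan in DMSO, 570 nm).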

[7] = test system: HCT-8; assay: Antiproliferative activity against human HCT8 cells after 72 hrs by MTT assay; assay type: functional, cell-based; conditions: HCT-8, 72 h; outline: as §1
[8] = Induction of ROS accumulation in human CCD-841 cells at 10 uM after 3 hrs by DCFH-DA staining-based fluorescence microscopic analysis; assay type: cell-based; conditions: ccd-841, 3 h
Outline: (§3)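 HCT-116 or CCD-841 cells treated at 10 μM for 3 h, stained with DCFH-DA, and imaged by fluorescence microscopy for green-fluorescent cells.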

[9] = test system: K562; assay: Antiproliferative activity against human K562 cells after 72 hrs by MTT assay; assay type: functional, cell-based; conditions: K562, 72 h; outline: as §1
[10] = test system: Mus musculus; assay: Toxicity in BALB/c nude mouse assessed as reduction in body weight at 2.5 to 5 mg/kg, ip administered for 21 consecutive days; assay type: organism-based; conditions: in vivo
Outline: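 Male BALB/c nude mice (3−5 weeks) inoculated sc with 1 × 10^7 HCT-116 cells; at tumour volume about 75 mm3 randomized (n = 8 per group) and dosed ip daily at 2.5 or 5 mg/kg for 21 consecutive days. Body weights monitored; liver, kidney, lung and heart inspected for size and morphology at sacrifice.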

[11] = Acute toxicity in ip dosed ICR mouse assessed as mortality after 14 days; assay type: organism-based; conditions: in vivo
[12] = test system: HCT-116; assay: Antiproliferative activity against human HCT116 cells after 72 hrs by MTT assay; assay type: functional, cell-based; conditions: HCT-116, 72 h; outline: as §1
[13] = test system: U-87 MG; assay: Antiproliferative activity against human U87MG cells after 72 hrs by MTT assay; assay type: functional, cell-based, U-87MG ATCC; outline: as §1
[14] = test system: HCT-116; assay: Cytotoxicity against human HCT116 cells assessed as reduction in cell viability at 50 nM after 72 hrs by MTT assay; assay type: cell-based; conditions: hct-116, 72 h, 0.05 µM; outline: as §2
[15] = test system: Mus musculus; assay: Toxicity in BALB/c nude mouse xenografted with human HCT116 cells assessed as loss of body weight at 4 mg/kg, ip administered thrice a week for 6 consecutive weeks; assay type: organism-based; conditions: in vivo
Outline: (§4)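 Lung metastasis model: HCT-116 cells in serum-free medium injected into tail vein of BALB/c nude mice, then randomized and given vehicle or compound ip (1, 2 or 4 mg/kg) three times a week. Body weight recorded weekly, survival monitored (n = 6); mice sacrificed after 40 days and lungs examined by H&E histology.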

[16] = Antiproliferative activity against human CCD-841 cells after 72 hrs by MTT assay; assay type: cell-based; conditions: CCD-841, 72 h; outline: as §1
[17] = test system: HCT-116; assay: Induction of ROS accumulation in human HCT116 cells at 10 uM after 3 hrs by DCFH-DA staining-based fluorescence microscopic analysis; assay type: functional, cell-based; outline: as §3
[18] = Solubility of compound in phosphate buffer at pH 7.4 after 8 hrs by HPLC analysis; assay type: physicochemical
Outline: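 Compound was shaken in 50 mM phosphate buffer (pH 7.4) at 20 °C, centrifuged, and the supernatant analysed by HPLC. Conditions were a C18 column, acetonitrile–water 60/40 (v/v) at 1.0 mL/min, with detection at 254 nm. Run in triplicate.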

[19] = test system: HCT-116; assay: Inhibition of IL-1beta-mediated adhesion of human rhodamine 123-labeled HCT116 cells to HUVEC after 1 hr by fluoresence assay; assay type: functional, cell-based
Outline: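 HUVEC monolayers pretreated with or without IL-1β (1 ng/mL) for 4 h, then washed. Rhodamine 123-labeled HCT-116 cells added with vehicle or test agent (2, 10, 50 nM) at 37 °C for 1 h. Non-adherent cells washed off; percent adhered cells determined by fluorescence microscopy. Three separate experiments.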

[20] = Thiol reactivity in DMSO assessed as addition reaction at C8 position at 5 mg up to 8 hrs in presence of 3.0 equiv methyl thioglycolate by 1H NMR analysis
[21] = test system: Mus musculus; assay: Toxicity in BALB/c nude mouse xenografted with human HCT116 cells assessed as mortality at 4 mg/kg, ip administered thrice a week for 6 consecutive weeks; assay type: organism-based; conditions: in vivo; outline: as §4
[22] = test system: HCT-116; assay: Inhibition of TGF-beta1-induced increase in expression levels of vimentin protein in human HCT116 cells at 50 nM after 48 hrs by Western blot analysis; assay type: functional, cell-based
Outline: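 HCT-116 cells (1 × 10^6/well, plated overnight) were exposed to TGF-β1 (10 ng/mL) for 48 h, with or without test compound; vehicle was 0.1% DMSO. Lysates (20 μg/lane) were run on 7.5% SDS-PAGE and blotted to PVDF, with primary antibody overnight at 4 °C and HRP/ECL detection. Band densities were normalised to β-actin across three independent experiments.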

Cc1nc(C)c(/C=C/C(=O)N2CCC=C(Cl)C2=O)nc1C
IC50 [1]: 0.54 µM | IC50 [2]: 0.87 µM | half-life [3]: 2.17 h | inhibition in vivo at 5 mg/kg [4]: 71.4% | Activity [5]: Non-Toxic | Activity [6]: Non-Toxic | IC50 [7]: 1.21 µM | Activity [8]: Toxic | IC50 [9]: 0.25 µM | Activity [10]: Non-Toxic | LD50 at 336 h [11]: 148 mg/kg | IC50 [12]: 0.3 µM | IC50 [13]: 3.43 µM | Activity [14]: Toxic | Activity [15]: Non-Toxic | IC50 [16]: 51.6 µM | Activity [17]: Active | solubility at 8 h [18]: 74.6 µg/mL (≈ 244 µM) | inhibition [19]: Dose-dependent effect | Drug metabolism [20]: Metabolite not detected

COc1cc(/C=C/C(=O)N2CCC=CC2=O)cc(OC)c1OC [PIPLARTINE]
IC50 [1]: 2.65 µM | IC50 [2]: 4.62 µM | half-life [3]: 2.87 h | inhibition in vivo at 5 mg/kg [4]: 60.6% | Activity [6]: Non-Toxic | IC50 [7]: 4.1 µM | Activity [8]: Toxic | IC50 [9]: 5.05 µM | IC50 [12]: 8.13 µM | IC50 [13]: 17.3 µM | Activity [21]: Non-Toxic | Activity [15]: Non-Toxic | IC50 [16]: 44.3 µM | Activity [17]: Active | inhibition [22]: Active | solubility at 8 h [18]: 0.32 µg/mL (≈ 1.01 µM)
